ChEMBL document CHEMBL3627597, “Synthesis of Fluorine-Containing Phosphodiesterase 10A (PDE10A) Inhibitors and the In Vivo Evaluation of F-18 Labeled PDE10A PET Tracers in Rodent and Nonhuman Primate” (J Med Chem, 2015)

How the values were obtained:
[1] = test system: Liver; assay: Biodistribution in Sprague-Dawley rat liver at 1.48 to 2.22 MBq, iv measured at 30 mins by gamma counting analysis; format: ADME, organism-based; conditions: in vivo, 0.5 h
Summary of the method: (§1)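 Male Sprague-Dawley rats (250 - 400 g), tail-vein injection of 1.48 - 2.22 MBq radiotracer under 2.5% isoflurane in oxygen; n=4 per time point, euthanized at 5, 30 and 60 min p.i. Brain regions obtained by gross dissection; peripheral tissues collected. Samples weighed, gamma-counted against a diluted-injectate standard; %ID/g calculated.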

[2] = test system: Brain; assay: Biodistribution in Sprague-Dawley rat brain at 1.48 to 2.22 MBq, iv measured at 5 mins by gamma counting analysis; format: ADME, organism-based; conditions: in vivo; summary of the method: as §1
[3] = test system: Blood; assay: Biodistribution in Sprague-Dawley rat blood at 1.48 to 2.22 MBq, iv measured at 5 mins by gamma counting analysis; format: ADME, organism-based; conditions: in vivo; summary of the method: as §1
[4] = test system: Caudate; assay: Drug uptake in cynomolgus monkey caudate at 185 to 259 MBq, iv measured over 180 mins by micro PET image analysis; format: ADME, organism-based, Macaca fascicularis, Caudate nucleus; conditions: in vivo, 3 h
Summary of the method: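 Adult male cynomolgus macaques (~4–6 kg), three studies per tracer, fasted 12 h. Induction with ketamine 10 mg/kg plus glycopyrrolate 0.13 mg/kg i.m. Transmission scans of 10 min for positioning and 45 min for attenuation correction, then a 3 h dynamic microPET emission scan after venous injection of 185 - 259 MBq. ROI time-activity curves expressed as SUV (body weight and injected dose).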

[5] = Metabolic stability in cynomolgus monkey plasma assessed as compound remaining at 185 to 259 MBq, iv measured at 60 mins by HPLC analysis; format: ADME, organism-based, Macaca fascicularis; conditions: read-out: Stability
Summary of the method: (§2)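 Arterial blood (~1.5 mL) drawn at 2, 15, 30, 60 and 90 min p.i. into heparinized syringes, then centrifuged to plasma. Plasma deproteinated with 2 parts ice-cold methanol. Extract run on C-18 HPLC, MeCN/0.1 M ammonium formate pH 4.5, 0.9 mL/min, UV 254 nm. 1-min fractions over 16 min were well-counted and decay-corrected; parent percentage taken from recovered activity.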

[6] = test system: Rattus norvegicus; assay: Biodistribution in Sprague-Dawley rat fat tissue at 1.48 to 2.22 MBq, iv measured at 30 mins by gamma counting analysis; format: ADME, organism-based, Adipose tissue; conditions: in vivo, 0.5 h; summary of the method: as §1
[7] = test system: Blood; assay: Biodistribution in Sprague-Dawley rat blood at 1.48 to 2.22 MBq, iv measured at 60 mins by gamma counting analysis; format: ADME, organism-based; conditions: in vivo, 1 h; summary of the method: as §1
[8] = test system: Nucleic Acid; assay: Ratio of drug level in striatum to hippocampus in cynomolgus monkey at 185 to 259 MBq, iv measured at 40 mins by micro PET image analysis; format: ADME, organism-based, Macaca fascicularis; conditions: in vivo
Summary of the method: (§3)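 Adult male cynomolgus macaques (~4–6 kg), three independent PET studies per tracer on a microPET Focus 220. Animals fasted 12 h and anesthetized with ketamine (10 mg/kg) plus glycopyrrolate (0.13 mg/kg) i.m. A 10 min positioning transmission scan and a 45 min attenuation transmission scan were run, then a 3 h dynamic emission scan after venous tracer injection. Regional TACs came from ROIs, expressed as SUV (body weight, injected dose).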

[9] = test system: Muscle tissue; assay: Biodistribution in Sprague-Dawley rat muscle at 1.48 to 2.22 MBq, iv measured at 30 mins by gamma counting analysis; format: ADME, organism-based; conditions: in vivo, 0.5 h; summary of the method: as §1
[10] = test system: Nucleic Acid; assay: Ratio of drug level in striatum to occipital in cynomolgus monkey at 185 to 259 MBq, iv measured at 70 mins by micro PET image analysis; format: ADME, organism-based, Macaca fascicularis; conditions: in vivo; summary of the method: as §3
[11] = test system: Bone; assay: Biodistribution in Sprague-Dawley rat bone at 1.48 to 2.22 MBq, iv measured at 5 mins by gamma counting analysis; format: ADME, organism-based, Bone element; conditions: in vivo; summary of the method: as §1
[12] = test system: Kidney; assay: Biodistribution in Sprague-Dawley rat kidney at 1.48 to 2.22 MBq, iv measured at 30 mins by gamma counting analysis; format: ADME, organism-based; conditions: in vivo, 0.5 h; summary of the method: as §1
[13] = test system: Rattus norvegicus; assay: Biodistribution in Sprague-Dawley rat fat tissue at 1.48 to 2.22 MBq, iv measured at 60 mins by gamma counting analysis; format: ADME, organism-based, Adipose tissue; conditions: in vivo, 1 h; summary of the method: as §1
[14] = test system: Nucleic Acid; assay: Ratio of drug level in striatum to cortex in Sprague-Dawley rat at 1.48 to 2.22 MBq, iv measured at 5 to 30 mins by gamma counting analysis; format: ADME, organism-based; conditions: in vivo
Summary of the method: (§4)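 Striatum, cerebellum and cortex obtained by gross dissection from Sprague-Dawley rats (250 - 400 g, n=4 per time point) after tail-vein injection of 1.48 - 2.22 MBq under isoflurane anesthesia. Tissues weighed and gamma-counted with an injectate standard to give %ID/g; ratios taken from striatal versus non-target uptake.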

[15] = Ratio of drug level in striatum to cerebellum in Sprague-Dawley rat at 1.48 to 2.22 MBq, iv measured at 5 to 30 mins by gamma counting analysis; format: ADME, organism-based; conditions: in vivo; summary of the method: as §4
[16] = test system: Nucleic Acid; assay: Ratio of drug level in striatum to occipital in cynomolgus monkey at 185 to 259 MBq, iv measured at 40 mins by micro PET image analysis; format: ADME, organism-based, Macaca fascicularis; conditions: in vivo; summary of the method: as §3
[17] = test system: Nucleic Acid; assay: Ratio of drug level in striatum to white matter in cynomolgus monkey at 185 to 259 MBq, iv measured at 40 mins by micro PET image analysis; format: ADME, organism-based, Macaca fascicularis; conditions: in vivo; summary of the method: as §3
[18] = test system: Kidney; assay: Biodistribution in Sprague-Dawley rat kidney at 1.48 to 2.22 MBq, iv measured at 5 mins by gamma counting analysis; format: ADME, organism-based; conditions: in vivo; summary of the method: as §1
[19] = test system: Brain; assay: Biodistribution in Sprague-Dawley rat brain at 1.48 to 2.22 MBq, iv measured at 30 mins by gamma counting analysis; format: ADME, organism-based; conditions: in vivo, 0.5 h; summary of the method: as §1
[20] = test system: Nucleic Acid; assay: Ratio of drug level in striatum to midbrain region in cynomolgus monkey at 185 to 259 MBq, iv measured at 70 mins by micro PET image analysis; format: ADME, organism-based, Macaca fascicularis, Brain; conditions: in vivo; summary of the method: as §3
[21] = Metabolic stability in cynomolgus monkey plasma assessed as compound remaining at 185 to 259 MBq, iv measured at 30 mins by HPLC analysis; format: ADME, organism-based, Macaca fascicularis; conditions: read-out: Stability; summary of the method: as §2
[22] = Metabolic stability in cynomolgus monkey plasma assessed as compound remaining at 185 to 259 MBq, iv measured at 15 mins by HPLC analysis; format: ADME, organism-based, Macaca fascicularis; conditions: read-out: Stability; summary of the method: as §2
[23] = test system: Rattus norvegicus; assay: Biodistribution in Sprague-Dawley rat fat tissue at 1.48 to 2.22 MBq, iv measured at 5 mins by gamma counting analysis; format: ADME, organism-based, Adipose tissue; conditions: in vivo; summary of the method: as §1
[24] = test system: Bone; assay: Biodistribution in Sprague-Dawley rat bone at 1.48 to 2.22 MBq, iv measured at 30 mins by gamma counting analysis; format: ADME, organism-based, Bone element; conditions: in vivo, 0.5 h; summary of the method: as §1
[25] = Metabolic stability in cynomolgus monkey plasma assessed as compound remaining at 185 to 259 MBq, iv measured at 2 mins by HPLC analysis; format: ADME, organism-based, Macaca fascicularis; conditions: read-out: Stability; summary of the method: as §2
[26] = test system: Liver; assay: Biodistribution in Sprague-Dawley rat liver at 1.48 to 2.22 MBq, iv measured at 5 mins by gamma counting analysis; format: ADME, organism-based; conditions: in vivo; summary of the method: as §1
[27] = test system: Liver; assay: Biodistribution in Sprague-Dawley rat liver at 1.48 to 2.22 MBq, iv measured at 60 mins by gamma counting analysis; format: ADME, organism-based; conditions: in vivo, 1 h; summary of the method: as §1
[28] = test system: Nucleic Acid; assay: Ratio of drug level in striatum to frontal in cynomolgus monkey at 185 to 259 MBq, iv measured at 40 mins by micro PET image analysis; format: ADME, organism-based, Macaca fascicularis; conditions: in vivo; summary of the method: as §3
[29] = test system: Nucleic Acid; assay: Ratio of drug level in striatum to frontal in cynomolgus monkey at 185 to 259 MBq, iv measured at 70 mins by micro PET image analysis; format: ADME, organism-based, Macaca fascicularis; conditions: in vivo; summary of the method: as §3
[30] = Metabolic stability in cynomolgus monkey plasma assessed as compound remaining at 185 to 259 MBq, iv measured at 90 mins by HPLC analysis; format: ADME, organism-based, Macaca fascicularis; conditions: read-out: Stability; summary of the method: as §2
[31] = test system: Blood; assay: Biodistribution in Sprague-Dawley rat blood at 1.48 to 2.22 MBq, iv measured at 30 mins by gamma counting analysis; format: ADME, organism-based; conditions: in vivo, 0.5 h; summary of the method: as §1

Compound: Cn1cc(-c2ccncc2)c(-c2ccc(OCc3nc4ccccc4cc3OCC[18F])cc2)n1
- Drug uptake [1]: 3.17 % ID/g
- Drug uptake [2]: 0.092 % ID/g
- Drug uptake [3]: 0.343 % ID/g
- Drug uptake [4]: Active
- remaining at 1 h [5]: 55%
- Drug uptake [6]: 0.202 % ID/g
- Drug uptake [7]: 0.287 % ID/g
- Ratio [8]: > 3
- Drug uptake [9]: 0.156 % ID/g
- Ratio [10]: > 5
- Drug uptake [11]: 0.182 % ID/g
- Drug uptake [12]: 1.022 % ID/g
- Drug uptake [13]: 0.124 % ID/g
- Ratio [14]: > 2
- Ratio [15]: > 2
- Ratio [16]: > 3
- Ratio [17]: > 3
- Drug uptake [18]: 1.789 % ID/g
- Drug uptake [19]: 0.129 % ID/g
- Ratio [20]: > 5
- remaining at 0.5 h [21]: 73%
- remaining at 0.25 h [22]: 90%
- Drug uptake [23]: 0.119 % ID/g
- Drug uptake [24]: 0.144 % ID/g
- remaining at 2 min [25]: 99%
- Drug uptake [26]: 4.24 % ID/g
- Drug uptake [27]: 1.8 % ID/g
- Ratio [28]: > 3
- Ratio [29]: > 5
- remaining at 1.5 h [30]: 45%
- Drug uptake [31]: 0.306 % ID/g
